Calls of active or inactive are those of the source. The rule behind the calls is not given here.
Columns and labels:
[1] = Solubility in water; format: physicochemical
Liver microsomes [2] = assay: Metabolic stability in human liver microsomes assessed as formation of (2R,3R)-3-((2R,5r)-2-((1E,3E)-4-(4-cyano-2-fluorophenyl)buta-1,3-dienyl)-1,3-dioxan-5-ylthio)-2-(2,4-difluorophenyl)-1-(1H-1,2,4-triazol-1-yl)butan-2-yl 2-hydroxyacetate after 30 mins; format: ADME, Microsome; conditions: 0.5 h
Liver microsomes [3] = assay: Metabolic stability in human liver microsomes assessed as formation of (2R,3R)-3-((2R,5r)-2-((1E,3E)-4-(4-cyano-2-fluorophenyl)buta-1,3-dienyl)-1,3-dioxan-5-ylthio)-2-(2,4-difluorophenyl)-1-(1H-1,2,4-triazol-1-yl)butan-2-yl 2-hydroxyacetate after 120 mins; format: ADME, Microsome; conditions: 2 h
Rattus norvegicus = assay: Half life in rat assessed as CS-758 elimination at 2 mg/kg, iv; format: ADME, organism-based; design: dose 2 mg/kg, route intravenous; conditions: in vivo
Outline: (§1)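 Rats received a single iv dose of prodrug at 2 mg/kg, and plasma CS-758 was followed over time (average of three rats). Bioavailability (%) = AUC of CS-758 after iv prodrug / AUC of CS-758 after iv CS-758 dissolved in polyethylene glycol solution × 100.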

Candida albicans = assay: Antifungal activity against Candida albicans SANK 51486 infected in mouse at 0.2 to 20 mg/kg, iv administered 2 hrs post infection measured after 24 hrs; format: functional, organism-based
Outline: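 Mouse systemic Candida albicans infection, challenge 4.2 × 10⁵ CFU/mouse. Single dose 2 h after challenge, at 0.2, 2 or 20 mg/kg, vehicle controls. Kidney viable cell counts taken at 24 h. Mean + S.E., n = 8 per group, significance at p<0.05 and p<0.001.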

[4] = Bioavailability in rat at 2 mg/kg, iv; format: ADME, organism-based; conditions: in vivo; outline: as §1
[5] = Cmax in rat at 2 mg/kg, iv; format: ADME, organism-based; design: dose 2 mg/kg, route intravenous; conditions: in vivo; outline: as §1

With C[C@@H](S[C@H]1CO[C@H](/C=C/C=C/c2ccc(C#N)cc2F)OC1)[C@@](Cn1cncn1)(OC(=O)CN(C)C)c1ccc(F)cc1F the solubility [1] was less than 1000 µg/mL.
For C[C@@H](S[C@H]1CO[C@H](/C=C/C=C/c2ccc(C#N)cc2F)OC1)[C@@](Cn1cncn1)(OC(=O)COP(=O)([O-])O)c1ccc(F)cc1F.[Na+], the Activity (Liver microsomes [2]) was “Active”, the Activity (Liver microsomes [3]) was “Active” and the solubility [1] was greater than 10000 µg/mL.
In the case of C[C@@H](S[C@H]1CO[C@H](/C=C/C=C/c2ccc(C#N)cc2F)OC1)[C@@](Cn1cncn1)(OP(=O)([O-])O)c1ccc(F)cc1F.[Na+], the t1/2 (Rattus norvegicus) is reported as 5.7 h, the Activity (Candida albicans) is reported as “Active” and the solubility [1] is reported as greater than 30000 µg/mL.
Molecule C[C@@H](S[C@H]1CO[C@H](/C=C/C=C/c2ccc(C#N)cc2F)OC1)[C@@](Cn1cncn1)(OC(=O)CCN)c1ccc(F)cc1F has a solubility [1] of less than 1000 µg/mL.
For C[C@@H](S[C@H]1CO[C@H](/C=C/C=C/c2ccc(C#N)cc2F)OC1)[C@@](Cn1cncn1)(OC(=O)C[N+](C)(C)C)c1ccc(F)cc1F.[Cl-], the bioavailability [4] was 3.3% and the solubility [1] was greater than 10000 µg/mL.
Molecule C[C@@H](S[C@H]1CO[C@H](/C=C/C=C/c2ccc(C#N)cc2F)OC1)[C@](O)(Cn1cncn1)c1ccc(F)cc1F [EMBECONAZOLE] has a bioavailability [4] of 3.3% and a Cmax [5] of 1300 ng/mL.
With C[C@@H](S[C@H]1CO[C@H](/C=C/C=C/c2ccc(C#N)cc2F)OC1)[C@@](Cn1cncn1)(OC(=O)COC(=O)CCC(=O)[O-])c1ccc(F)cc1F.[Na+] the Activity (Liver microsomes [2]) was “Active”, the Activity (Liver microsomes [3]) was “Active” and the solubility [1] was greater than 10000 µg/mL.
For C[C@@H](S[C@H]1CO[C@H](/C=C/C=C/c2ccc(C#N)cc2F)OC1)[C@@](Cn1cncn1)(OC(=O)CO)c1ccc(F)cc1F, the solubility [1] was less than 1000 µg/mL.
C[C@@H](S[C@H]1CO[C@H](/C=C/C=C/c2ccc(C#N)cc2F)OC1)[C@@](Cn1cncn1)(OC(=O)CN)c1ccc(F)cc1F gave a solubility [1] of less than 1000 µg/mL.
